Experimental data: ChEMBL document CHEMBL4130484, “Identification and optimization of novel 6-acylamino-2-aminoquinolines as potent Hsp90 C-terminal inhibitors” (Eur J Med Chem, 2017)
In brackets after ≈: the same amount, converted by molar mass. Activity calls are given as the source filed them. The rule behind the calls is not given here.

Legend:
[1] = Distribution coefficient, log D of the compound at pH 7.4; type: physicochemical; settings: octanol/water
In short: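 Log D at pH 7.4 measured on a PULSE platform.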

MCF7 [2] = assay: Antiproliferative activity against human MCF7 cells incubated for 72 hrs by MTT assay; type: functional, cell-based; settings: MCF7, 72 h
In short: (§1)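 MTT antiproliferation assay in MCF7 and SKBr3 breast cancer cells; IC50 determined.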

SK-BR-3 = assay: Antiproliferative activity against human SKBR3 cells incubated for 72 hrs by MTT assay; type: functional, cell-based; settings: SK-BR-3, 72 h; in short: as §1
[3] = Permeability coefficient of the compound at pH 7.4 by double-sink PAMPA; type: ADME; settings: read-out: permeability
In short: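 Double-sink PAMPA at pH 7.4 on a PAMPA Explorer instrument; Pe reported as mean ± SD, n = 3.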

[4] = Intrinsic aqueous solubility of the compound; type: physicochemical
In short: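 Intrinsic aqueous solubility determined on a Gemini Profiler instrument.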

MCF7 [5] = assay: Growth inhibition of human MCF7 cells at 50 uM incubated for 72 hrs by MTT assay; type: functional; settings: MCF7, 72 h, read-out: GI
In short: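 MTT screen in MCF7 cells at a single concentration of 50 µM; growth inhibition rate recorded.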

[6] = biological target: T1, Heat shock protein HSP90 (Homo sapiens) (UniProt P07900+P08238); assay: Inhibition of HSP90 C-terminal in human MCF7 cells assessed as reduction in Akt protein expression at 5 to 20 uM incubated for 24 hrs by Western blot method; type: cell-based
In short: (§2)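 MCF7 cells incubated 24 h with various concentrations, then client protein levels read by Western blot. β-Actin served as loading control. AT13387 (1.0 µM), an N-terminal Hsp90 inhibitor, was the positive control.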

[7] = biological target: T1, Heat shock protein HSP90 (Homo sapiens); assay: Inhibition of HSP90 C-terminal in human MCF7 cells assessed as reduction in CDK6 protein expression at 5 to 20 uM incubated for 24 hrs by Western blot method; type: cell-based; in short: as §2
[8] = biological target: T1, Heat shock protein HSP90 (Homo sapiens); assay: Inhibition of HSP90 C-terminal in human MCF7 cells assessed as reduction in ERK protein expression at 5 to 20 uM incubated for 24 hrs by Western blot method; type: cell-based; in short: as §2

| SMILES | IC50 (MCF7 [2]) | IC50 (SK-BR-3) | inhibition of growth at 50 µM (MCF7 [5]) | also measured |
| --- | --- | --- | --- | --- |
| Cc1cc(NCCN2CCCC2)nc2ccc(NC(=O)c3ccc(Cl)c(Cl)c3)cc12 | 1.28 µM | 9.53 µM |  | logD [1]: 1.72; Papp [3]: 20.8 ×10⁻⁶ cm/s; solubility [4]: 84.5 µg/mL (≈ 191 µM) |
| Cc1cc(N2CCN(C)CC2)nc2ccc(NC(=O)c3ccc(Cl)c(Cl)c3)cc12 | 3 µM | 6.32 µM |  |  |
| COc1ccc(NC(=O)c2nnc(COCC(=O)NCCN(C)C)s2)cc1 |  |  | < 50% |  |
| CNc1cc(C)c2cc(NC(=O)c3ccc(Cl)c(Cl)c3)ccc2n1 | 2.52 µM | 6.35 µM |  |  |
| CCN1CCN(c2cc(C)c3cc(NC(=O)c4ccc(OC)c(OC)c4)ccc3n2)CC1 | 3.65 µM | 2.71 µM |  |  |
| COc1ccc(C(=O)Nc2ccc3nc(SCC(=O)N4CCCC4)sc3c2)cc1 |  |  | 62.5% |  |
| CCN1CCN(c2cc(C)c3cc(NC(=O)c4ccc5ccccc5n4)ccc3n2)CC1 | 7.06 µM | 3.76 µM |  |  |
| CCN1CCN(c2cc(C)c3cc(NC(=O)c4ccccc4C)ccc3n2)CC1 | 10.9 µM | 29.2 µM |  |  |
| CCN1CCN(Cc2nc3ccc(NC(=O)c4ccc(OC)cc4)cc3n2C(C)C)CC1 |  |  | 55% |  |
| CCN1CCN(c2cc(C)c3cc(NC(=O)c4ccc(C)cc4)ccc3n2)CC1 | 6.74 µM | 11.4 µM |  |  |
| CCN1CCN(C(=O)CSCc2nnc(C(=O)Nc3ccc(OC)cc3)s2)CC1 |  |  | < 50% |  |
| CCN(CC)CCNc1cc(C)c2cc(NC(=O)c3ccc(Cl)c(Cl)c3)ccc2n1 | 1.42 µM | 3.71 µM |  | logD [1]: 1.66; Papp [3]: 28.1 ×10⁻⁶ cm/s; solubility [4]: 95.2 µg/mL (≈ 214 µM) |
| O=C(Nc1nc(C(=O)NCCN2CCCCC2)cs1)c1ccc2c(c1)OCO2 |  |  | < 50% |  |
| CCN1CCN(CCCNC(=O)c2nc(-c3nn(-c4ccc(C)cc4)c(=O)n(C)c3=O)no2)CC1 |  |  | < 50% |  |
| CCN1CCN(c2cc(C)c3cc(NC(=O)c4ccccc4OC)ccc3n2)CC1 | 13.2 µM | 15.7 µM |  |  |
| O=C(Nc1nc(C(=O)NCCCN2CCCC2=O)cs1)c1ccc2c(c1)OCO2 |  |  | < 50% |  |
| CCN1CCN(c2cc(C)c3cc(NC(=O)c4ccccc4Cl)ccc3n2)CC1 | > 50 µM | > 50 µM |  |  |
| Cc1cc(N2CCOCC2)nc2ccc(NC(=O)c3ccc(Cl)c(Cl)c3)cc12 | 12 µM | 15.1 µM |  |  |
| CCN1CCN(c2cc(C)c3cc(NC(=O)c4cccnc4)ccc3n2)CC1 | 26.6 µM | 10.6 µM |  |  |
| CCN1CCN(c2cc(C)c3cc(NC(=O)c4ccc(Br)cc4)ccc3n2)CC1 | 5.94 µM | 6.31 µM |  |  |
| CCN1CCN(c2cc(C)c3cc(NC(=O)c4cccc(Br)c4)ccc3n2)CC1 | 11.6 µM | 13.3 µM |  |  |

| SMILES | IC50 (MCF7 [2]) | IC50 (SK-BR-3) | inhibition of growth at 50 µM (MCF7 [5]) | also measured |
| --- | --- | --- | --- | --- |
| CCN(CC)c1cc(C)c2cc(NC(=O)c3ccc(Cl)c(Cl)c3)ccc2n1 | > 50 µM | 41.2 µM |  |  |
| CCN1CCN(c2cc(C)c3cc(NC(=O)c4cccc(F)c4)ccc3n2)CC1 | 8.92 µM | 24.9 µM |  |  |
| CCc1ccc(C(=O)Nc2ccc3nc(N4CCN(CC)CC4)cc(C)c3c2)cc1 | 3.06 µM | 9.85 µM |  |  |
| CCN1CCN(c2cc(C)c3cc(NC(=O)c4cccc(Cl)c4)ccc3n2)CC1 | 3.82 µM | 17.8 µM |  |  |
| O=C(NCCCN1CCOCC1)c1ccc(NC(=O)c2nnc(COc3ccccc3)s2)cc1 |  |  | 50.6% |  |
| CCNc1cc(C)c2cc(NC(=O)c3ccc(Cl)c(Cl)c3)ccc2n1 | 48.6 µM | 28.2 µM |  |  |
| Cc1cc(N2CCCC2)nc2ccc(NC(=O)c3ccc(Cl)c(Cl)c3)cc12 | 26.3 µM | 43.4 µM |  |  |
| CCN1CCN(c2cc(C)c3cc(NC(=O)c4ccccc4Br)ccc3n2)CC1 | 27.5 µM | 39.2 µM |  |  |
| Cc1cc(N2CCN(C(C)C)CC2)nc2ccc(NC(=O)c3ccc(Cl)c(Cl)c3)cc12 | 1.71 µM | 6.68 µM |  |  |
| Cc1oc2ncn(CC(C)C)c(=O)c2c1C(=O)Nc1ccc(C(=O)NCCN2CCCC2)nc1 | 8.41 µM | 8.09 µM | 90.4% | inhibition [6]: inactive; inhibition [7]: inactive; inhibition [8]: inactive |
| COc1ccc(-c2noc(C(=O)NCc3ccc(CN4CCOCC4)cc3)n2)cc1OC |  |  | < 50% |  |
| Cc1cc(N(C)C)nc2ccc(NC(=O)c3ccc(Cl)c(Cl)c3)cc12 | 33.3 µM | > 50 µM |  |  |
| CCc1ccccc1C(=O)Nc1ccc2nc(N3CCN(CC)CC3)cc(C)c2c1 | 15.8 µM | 23.9 µM |  |  |
| COCc1nnc(C(=O)Nc2ccc(C(=O)NCCCN3CCCCC3)cc2)s1 |  |  | < 50% |  |
| CCN(CC)CCOC(=O)c1ccc(NC(=O)c2ccc(OC)cc2)cc1 |  |  | < 50% |  |
| CCN1CCN(c2cc(C)c3cc(NC(=O)c4ccc(Cl)c(Cl)c4)ccc3n2)CC1 | 1.38 µM | 2.16 µM |  | logD [1]: 3.67; Papp [3]: 25.9 ×10⁻⁶ cm/s; solubility [4]: 11.3 µg/mL (≈ 25.5 µM) |
| CCN1CCN(c2cc(C)c3cc(NC(=O)c4cccc(C)c4)ccc3n2)CC1 | 7.8 µM | 13.7 µM |  |  |
| Cc1cc(NCCN(C)C)nc2ccc(NC(=O)c3ccc(Cl)c(Cl)c3)cc12 | 2.55 µM | 6.67 µM |  | logD [1]: 1.47; Papp [3]: 3.13 ×10⁻⁶ cm/s; solubility [4]: 122 µg/mL (≈ 292 µM) |
| CCN1CCN(c2cc(C)c3cc(NC(=O)c4ccc(OC)cc4)ccc3n2)CC1 | 7.69 µM | 9 µM |  |  |
| Cc1cc(NCCN2CCOCC2)nc2ccc(NC(=O)c3ccc(Cl)c(Cl)c3)cc12 | 5.23 µM | 9.16 µM |  | logD [1]: 2.64; Papp [3]: 49.8 ×10⁻⁶ cm/s; solubility [4]: 76.2 µg/mL (≈ 166 µM) |
| CCN1CCN(c2cc(C)c3cc(NC(=O)c4ccccc4F)ccc3n2)CC1 | 32.6 µM | 38.1 µM |  |  |

| SMILES | IC50 (MCF7 [2]) | IC50 (SK-BR-3) | inhibition of growth at 50 µM (MCF7 [5]) | also measured |
| --- | --- | --- | --- | --- |
| CCN1CCN(c2cc(C)c3cc(NC(=O)c4cc5ccccc5[nH]4)ccc3n2)CC1 | 2.95 µM | 2.55 µM |  |  |
| CCN1CCN(c2cc(C)c3cc(NC(=O)c4ccc(F)c(F)c4)ccc3n2)CC1 | 5.23 µM | 1.98 µM |  |  |
| CCN1CCN(c2cc(C)c3cc(NC(=O)c4cc(Cl)cc(Cl)c4)ccc3n2)CC1 | 6.09 µM | 2.66 µM |  |  |
| COc1ccc(C(=O)Nc2cnn(-c3ncc(N4CCSCC4)cn3)c2)cc1F |  |  | < 50% |  |
| CCN1CCN(c2cc(C)c3cc(NC(=O)c4ccc(Cl)cc4)ccc3n2)CC1 | 1.53 µM | 3.02 µM |  |  |
| CCN1CCN(c2cc(C)c3cc(NC(=O)c4ccco4)ccc3n2)CC1 | 41.2 µM | 37.5 µM |  |  |
| Cc1cc(NCCN2CCN(C)CC2)nc2ccc(NC(=O)c3ccc(Cl)c(Cl)c3)cc12 | 1.7 µM | 2.69 µM |  | logD [1]: 1.73; Papp [3]: 7.71 ×10⁻⁶ cm/s; solubility [4]: 106 µg/mL (≈ 224 µM) |
| COc1cc(NC(=O)N2CCC(CC(=O)NCCN3CCCC3)CC2)cc(OC)c1OC |  |  | < 50% |  |
| CCN1CCN(c2cc(C)c3cc(NC(=O)c4ccc[nH]4)ccc3n2)CC1 | 14.7 µM | 13.2 µM |  |  |
| CCn1c(C(=O)NCCN2CCOCC2)cc2cc(NC(=O)c3ccc(F)cc3)ccc21 |  |  | < 50% |  |
| COc1ccc(C(=O)Nc2nc(CC(=O)N3CCN(c4ccccc4)CC3)cs2)cc1OC |  |  | < 50% |  |
| CCN1CCN(c2cc(C)c3cc(NC(=O)c4ccccc4)ccc3n2)CC1 | 14.2 µM | 18.4 µM |  |  |
| CCN1CCN(c2cc(C)c3cc(NC(=O)c4ccc5c(c4)OCO5)ccc3n2)CC1 | 4.61 µM | 12.6 µM |  |  |
| COc1ccc(C(=O)Nc2ccc3nc(CN4CCN(C)CC4)n(C)c3c2)cc1OC |  |  | 50.8% |  |
| Cc1cc(N2CCCCC2)nc2ccc(NC(=O)c3ccc(Cl)c(Cl)c3)cc12 | 31.1 µM | 42.5 µM |  |  |
| CCN1CCN(c2cc(C)c3cc(NC(=O)c4ccc(F)cc4)ccc3n2)CC1 | 4.03 µM | 19.8 µM |  |  |
| CCN1CCN(c2cc(C)c3cc(NC(=O)c4ccncc4)ccc3n2)CC1 | > 50 µM | > 50 µM |  |  |
| CCCOc1cccc(C(=O)NC(=S)Nc2ccc(N3CCCCC3)c(Cl)c2)c1 |  |  | < 50% |  |
| CCN(CC)CCOC(=O)c1ccc(NC(=O)C2=CC3C(c4ccccc4F)=NN(C)C3S2)cc1 (centres undefined) | 5.38 µM | 4.99 µM | 99.6% | inhibition [6]: inactive; inhibition [7]: inactive; inhibition [8]: inactive |
| CCN1CCN(c2cc(C)c3cc(NC(=O)c4cccc(OC)c4)ccc3n2)CC1 | 4.86 µM | 3.33 µM | 96.9% | inhibition [6]: Active; inhibition [7]: Active; inhibition [8]: Active |
| CC(C)c1cc(C(=O)N2Cc3ccc(CN4CCN(C)CC4)cc3C2)c(O)cc1O [ONALESPIB] | 0.032 µM | 0.045 µM |  |  |
